Test results: paper PMC4780051 (Biochemistry, 2010)

Columns and labels:
[1] = biological target: T1, ct-AChBP (Capitella teleta acetylcholine-binding protein) (Capitella teleta, UniProt I6L8L2); experiment: STD NMR displacement titration with choline as reporter ligand
T1 sequence (I6L8L2 1-224): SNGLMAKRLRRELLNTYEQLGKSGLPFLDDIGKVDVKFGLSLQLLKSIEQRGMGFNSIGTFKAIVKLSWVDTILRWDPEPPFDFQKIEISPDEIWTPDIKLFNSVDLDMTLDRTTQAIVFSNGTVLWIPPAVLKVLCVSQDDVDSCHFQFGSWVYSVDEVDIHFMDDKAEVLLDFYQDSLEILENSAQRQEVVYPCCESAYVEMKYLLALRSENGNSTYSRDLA
Procedure, shortened: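 C-terminally V5/His-tagged ct-AChBP, stably expressed in HEK293-f cells, purified from medium by cobalt affinity then Superdex 200. 5 μM protein with 100 μM choline in 25 mM phosphate pH 7.0, 100% D2O, titrated with test compound; 16K scans; choline CH2 STD peaks tracked. KD fitted by competition equation using choline KD from shift/line-width titration; standard errors from asymptotic covariance matrix.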

[2] = biological target: T1, ct-AChBP (Capitella teleta acetylcholine-binding protein); experiment: 1H NMR direct titration
[3] = biological target: T1, ct-AChBP (Capitella teleta acetylcholine-binding protein); experiment: STD NMR displacement titration with acetylcholine as reporter ligand
[4] = biological target: Capitella teleta acetylcholine-binding protein (Capitella teleta); experiment: NMR titration

Q: `CC(=O)OCC[N+](C)(C)C` [ACh, acetylcholine] was tested. Which Kd [1] did it give?
A: 28.7 ± 1.7 µM

Q: `C[N+](C)(C)CCO` [Ch, choline] was tested. Which Kd [2] did it give?
A: 163 ± 37 µM

Q: With `CN1CCC[C@H]1c1cccnc1` [Nic, nicotine] as the compound, how does the Kd [3] read?
A: 0.209 ± 0.051 µM

Q: For “α-bungarotoxin (from UniProt P60615 22-95) (natural protein)”, which Kd [4] is on record?
A: 0.11 µM
